Test results as given in ChEMBL document CHEMBL1149267, “The design and enzyme-bound crystal structure of indoline based peptidomimetic inhibitors of hepatitis C virus NS3 protease” (J Med Chem, 2004).

Molecular target: NS3 (Hepatitis C virus, UniProt A3EZJ3)
Test: Inhibition of HCV NS3 protease
Design: species or system Hepacivirus hominis
Conditions: not given
In short: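 IC50 taken after a 30 min preincubation of enzyme with inhibitor. Each value is the mean of 2 independent measurements, with standard deviations within 35% of the mean.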

Sequence of NS3 (A3EZJ3 whole entry): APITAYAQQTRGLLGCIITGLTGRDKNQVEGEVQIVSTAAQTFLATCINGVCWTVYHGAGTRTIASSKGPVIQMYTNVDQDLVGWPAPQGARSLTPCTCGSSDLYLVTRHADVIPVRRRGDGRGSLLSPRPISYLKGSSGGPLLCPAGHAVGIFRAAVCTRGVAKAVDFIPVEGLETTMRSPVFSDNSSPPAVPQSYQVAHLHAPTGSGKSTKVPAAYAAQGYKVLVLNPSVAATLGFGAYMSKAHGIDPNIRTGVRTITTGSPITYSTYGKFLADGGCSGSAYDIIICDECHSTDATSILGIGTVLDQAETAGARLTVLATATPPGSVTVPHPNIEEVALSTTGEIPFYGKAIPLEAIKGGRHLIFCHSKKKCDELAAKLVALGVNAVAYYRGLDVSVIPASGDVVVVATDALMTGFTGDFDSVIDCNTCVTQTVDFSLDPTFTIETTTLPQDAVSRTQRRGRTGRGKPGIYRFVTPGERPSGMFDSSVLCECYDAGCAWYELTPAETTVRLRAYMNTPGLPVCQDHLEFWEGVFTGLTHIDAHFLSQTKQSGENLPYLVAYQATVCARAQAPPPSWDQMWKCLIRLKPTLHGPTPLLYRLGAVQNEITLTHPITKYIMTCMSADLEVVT

SMILES | IC50 [µM]
CC(C)C[C@H](NC(=O)C1(Cc2ccc(Cl)s2)Cc2ccccc2N1)C(=O)NC(CC(F)F)C(=O)C(=O)O (stereo partly specified) | 3.7
CC(C)C[C@H](NC(=O)C1(Cc2ccsc2C(=O)O)Cc2ccccc2N1)C(=O)NC(CC(F)F)C(=O)C(=O)O (single isomer, unassigned; diastereomer 3) | 38
CC(C)C[C@H](NC(=O)C1(Cc2ccsc2C(=O)O)Cc2ccccc2N1)C(=O)NC(CC(F)F)C(=O)C(=O)O (single isomer, unassigned; diastereomer 4) | 73
CC(C)C[C@H](NC(=O)C1(Cc2ccsc2C(=O)O)Cc2ccccc2N1)C(=O)NC(CC(F)F)C(=O)C(=O)O (single isomer, unassigned; diastereomer 1) | 0.7
CC(C)C[C@H](NC(=O)C1(Cc2ccsc2C(=O)O)Cc2ccccc2N1)C(=O)NC(CC(F)F)C(=O)C(=O)O (single isomer, unassigned; diastereomer 2) | 27
CC(C)C[C@H](NC(=O)C1(C2CCCCC2)Cc2ccccc2N1)C(=O)NC(CC(F)F)C(=O)C(=O)O (single isomer, unassigned; diastereomer 1) | 69

Continued, values first:

IC50 [µM] | SMILES
27 | CC(C)C[C@H](NC(=O)C1Cc2ccc(OCC(=O)O)cc2N1)C(=O)NC(CC(F)F)C(=O)C(=O)O (single isomer, unassigned; diastereomer 2)
50 | CC(C)C[C@H](NC(=O)C1Cc2ccccc2N1)C(=O)NC(CC(F)F)C(=O)C(=O)O (single isomer, unassigned; diastereomer 2)
10 | CC(C)C[C@H](NC(=O)C1Cc2ccc(OCC(=O)O)cc2N1)C(=O)NC(CC(F)F)C(=O)C(=O)O (stereo in doubt; 7m)
34 | CC(C)C[C@H](NC(=O)C1(CC2CCC2)Cc2ccccc2N1)C(=O)NC(CC(F)F)C(=O)C(=O)O (single isomer, unassigned; diastereomer 1)

Molecular target: NS3 (Hepatitis C virus) (UniProt A3EZJ3)
Test: Inhibition of HCV NS3 protease at 100 uM
Conditions: Hepacivirus hominis

Sequence of NS3 (Hepatitis C virus) (A3EZJ3 as listed by the source): as the sequence (A3EZJ3 whole entry) above

inhibition [%] | SMILES
< 50 | CC(C)C[C@H](NC(=O)C1Cc2ccc(OCC(=O)O)cc2N1)C(=O)NC(CC(F)F)C(=O)C(=O)O (single isomer, unassigned; diastereomer 4)
< 50 | CC(C)C[C@H](NC(=O)C1Cc2ccccc2N1)C(=O)NC(CC(F)F)C(=O)C(=O)O (single isomer, unassigned; diastereomer 1)
< 50 | CC(C)C[C@H](NC(=O)C1(C2CCCCC2)Cc2ccccc2N1)C(=O)NC(CC(F)F)C(=O)C(=O)O (single isomer, unassigned; diastereomer 2)
< 50 | CC(C)C[C@H](NC(=O)C1(CC2CCC2)Cc2ccccc2N1)C(=O)NC(CC(F)F)C(=O)C(=O)O (single isomer, unassigned; diastereomer 2)
< 50 | CC(C)C[C@H](NC(=O)C1Cc2ccc(OCC(=O)O)cc2N1)C(=O)NC(CC(F)F)C(=O)C(=O)O (single isomer, unassigned; diastereomer 3)
< 50 | CC(C)C[C@H](NC(=O)C1Cc2ccccc2N1)C(=O)NC(CC(F)F)C(=O)C(=O)O (single isomer, unassigned; diastereomer 3)
